# Data reported in ChEMBL document CHEMBL1139340, “Synthesis, radiosynthesis, and biological evaluation of carbon-11 and fluorine-18 labeled reboxetine analogues: potential positron emission tomography radioligands for in vivo imaging of the norepinephrine transporter” (J Med Chem, 2009).
# Key:
# [1] = molecular target: Sodium-dependent dopamine transporter (Homo sapiens, UniProt Q01959); assay: Displacement of [125I]RTI-55 from human DAT receptor expressed in canine kidney cells; assay type: cell-based
# In short: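 Competition binding against [¹²⁵I]RTI-55 in canine kidney cells stably transfected with human DAT. Ki in nM, geometric mean ± SD of at least three separate experiments, each run in triplicate.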
# [2] = molecular target: Sodium-dependent noradrenaline transporter (Homo sapiens, UniProt P23975); assay: Displacement of [3H]nisoxetine from human NET receptor expressed in HEK293 cells; assay type: cell-based
# Homo sapiens [3] = species on record: Homo sapiens; assay: Selectivity for human NET over human SERT
# In short: (§1)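 Competition binding in stably transfected cells expressing human transporters: NET vs [3H]nisoxetine and SERT vs [3H]citalopram in HEK-293 cells; DAT vs [125I]RTI-55 in canine kidney cells. Ki as geometric mean of at least three experiments in triplicate; selectivity as ratio of SERT or DAT Ki to NET Ki.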
# Homo sapiens [4] = species on record: Homo sapiens; assay: Selectivity for human NET over human DAT; in short: as §1
# [5] = molecular target: Sodium-dependent serotonin transporter (Homo sapiens, UniProt P31645); assay: Displacement of [3H]citalopram from human SERT receptor expressed in HEK293 cells; assay type: cell-based
# In short: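 Competition binding against [³H]citalopram in HEK-293 cells stably transfected with human SERT. Ki in nM, geometric mean ± SD of at least three separate experiments, each run in triplicate.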
# [6] = Lipophilicity, log P at pH 7.4; assay type: physicochemical; conditions: buffer
# In short: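 Radiotracer (~5–10 μCi) in 2 mL 1-octanol plus 2 mL 0.02 M sodium phosphate buffer, pH 7.4. Vortexed 10 min at room temperature, centrifuged 5 min. 0.5 mL of each layer gamma-counted and decay corrected. log P = log(octanol counts/buffer counts), done three times and averaged.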
# Chain of Sodium-dependent serotonin transporter (P31645 whole entry): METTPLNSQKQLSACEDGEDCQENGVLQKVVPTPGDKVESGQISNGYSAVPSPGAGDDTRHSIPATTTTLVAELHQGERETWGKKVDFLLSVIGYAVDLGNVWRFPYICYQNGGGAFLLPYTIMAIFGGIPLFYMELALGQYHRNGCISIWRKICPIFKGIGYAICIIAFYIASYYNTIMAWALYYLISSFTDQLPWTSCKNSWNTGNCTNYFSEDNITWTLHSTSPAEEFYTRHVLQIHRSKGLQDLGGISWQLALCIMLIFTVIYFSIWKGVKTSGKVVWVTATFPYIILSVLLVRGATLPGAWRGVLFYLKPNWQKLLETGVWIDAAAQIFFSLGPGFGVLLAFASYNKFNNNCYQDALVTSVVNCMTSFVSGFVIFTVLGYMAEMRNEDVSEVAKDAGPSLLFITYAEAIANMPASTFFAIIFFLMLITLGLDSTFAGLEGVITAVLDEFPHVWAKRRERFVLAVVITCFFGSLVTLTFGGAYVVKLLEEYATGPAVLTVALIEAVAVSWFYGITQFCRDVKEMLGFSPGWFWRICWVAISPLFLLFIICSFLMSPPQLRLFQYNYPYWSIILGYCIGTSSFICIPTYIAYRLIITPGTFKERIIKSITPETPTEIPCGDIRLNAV
# Chain of Sodium-dependent noradrenaline transporter (P23975 whole entry): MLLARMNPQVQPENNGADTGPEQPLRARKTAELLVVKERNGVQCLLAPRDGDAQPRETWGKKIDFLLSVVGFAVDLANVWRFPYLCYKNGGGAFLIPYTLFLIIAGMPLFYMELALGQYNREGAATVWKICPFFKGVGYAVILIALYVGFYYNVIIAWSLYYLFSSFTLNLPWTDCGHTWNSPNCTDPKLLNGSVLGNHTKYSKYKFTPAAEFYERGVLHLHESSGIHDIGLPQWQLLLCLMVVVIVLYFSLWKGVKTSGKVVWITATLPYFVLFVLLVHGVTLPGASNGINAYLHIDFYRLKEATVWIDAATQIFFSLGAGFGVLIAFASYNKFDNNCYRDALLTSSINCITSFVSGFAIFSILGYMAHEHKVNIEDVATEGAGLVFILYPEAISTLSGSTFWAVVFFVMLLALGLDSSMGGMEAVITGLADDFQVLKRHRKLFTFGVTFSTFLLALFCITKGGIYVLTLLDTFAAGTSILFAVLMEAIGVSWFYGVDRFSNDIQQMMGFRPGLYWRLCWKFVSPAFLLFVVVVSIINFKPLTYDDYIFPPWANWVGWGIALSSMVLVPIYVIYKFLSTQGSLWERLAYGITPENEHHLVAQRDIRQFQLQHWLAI
# Chain of Sodium-dependent dopamine transporter (Q01959 whole entry): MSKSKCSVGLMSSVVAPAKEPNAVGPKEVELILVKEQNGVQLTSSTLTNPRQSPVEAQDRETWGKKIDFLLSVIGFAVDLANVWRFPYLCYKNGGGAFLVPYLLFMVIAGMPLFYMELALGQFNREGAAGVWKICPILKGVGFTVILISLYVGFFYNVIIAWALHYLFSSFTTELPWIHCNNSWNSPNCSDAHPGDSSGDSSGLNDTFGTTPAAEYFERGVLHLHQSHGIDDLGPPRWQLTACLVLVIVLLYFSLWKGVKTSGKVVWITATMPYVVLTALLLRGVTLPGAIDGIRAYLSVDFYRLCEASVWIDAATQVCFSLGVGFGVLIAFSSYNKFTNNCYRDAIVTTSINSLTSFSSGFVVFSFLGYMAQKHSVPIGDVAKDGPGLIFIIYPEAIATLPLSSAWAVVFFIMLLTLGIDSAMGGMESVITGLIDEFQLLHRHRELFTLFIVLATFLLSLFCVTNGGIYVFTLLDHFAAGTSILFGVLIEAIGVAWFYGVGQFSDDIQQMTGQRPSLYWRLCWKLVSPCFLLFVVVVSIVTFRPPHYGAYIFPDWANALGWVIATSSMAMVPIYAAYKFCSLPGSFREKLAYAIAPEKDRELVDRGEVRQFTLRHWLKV
Ki [1],Ki [2],Ratio Ki (Homo sapiens [3]),Ratio Ki (Homo sapiens [4]),Ki [5],logD [6],Structure (SMILES)
> 6000 nM,3.14 nM,137,> 2000,430 nM,2,FCCc1ccccc1O[C@@H](c1ccccc1)[C@@H]1CNCCO1
275 nM,0.3 nM,49,917,14.8 nM,2.47,Cc1ccccc1S[C@@H](c1ccccc1)[C@@H]1CNCCO1
